What all share (format): functional, cell-based
Common to all, as to conditions: Homo sapiens

One assay deals with HCT-116. Description: Cytotoxicity against HCT116 cells assessed as cell survival by SRB assay. For orientation: In SRB staining, fixed cells bind dye roughly in proportion to their protein.
Another assay concerns NCI-H358. Kind of assay: Cytotoxicity against NCI-H358 cells assessed as cell survival by SRB assay.
Assay [1] relates to K562. Kind of assay: Cytotoxicity against K562 cells assessed as cell survival by MTT assay. In outline: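 Suspension leukemia cells seeded, 24 h, then 48 h treatment with compounds diluted from ethanol stock into medium. MTT added (final 500 µg/ml), 3 h at 37 °C. Medium removed, formazan dissolved in DMSO, absorbance at 570 nm. Survival relative to solvent-treated controls; EC50 (concentration giving 50% survival) by non-linear regression; minimum of three experiments.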
(In general: Tetrazolium dyes change colour on reduction, which living cells bring about.)

In assay [2] the test system is K562. Kind of assay: Induction of apoptosis in K562 cells assessed as DNA fragmentation after 18 hrs by agarose gel electrophoresis. In outline: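 Cells in 100-mm dishes exposed to various concentrations for 18 h. Lysed in 50 mM Tris-HCl pH 7.5, 20 mM EDTA, 1% NP-40 for 5 min at 4 °C. SDS added (final 1%) for 1 h at 56 °C, then proteinase K (final 2.5 µg/µl) for 2 h at 37 °C. DNA precipitated with ammonium acetate (final 5 M) and ethanol. 5 µg run on 2% agarose gel.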

These results are taken from ChEMBL document CHEMBL1140649, “Design, synthesis, and preliminary biological evaluation of a novel triazole analogue of ceramide” (Bioorg Med Chem Lett, 2007).

The source made the active and inactive calls. The calls are words filed in the database; no cut-off is given here.

The EC50 is the concentration giving half of the maximal effect. `CCCCCCCCCCCCCC[C@@H](O)[C@@H](O)[C@H](CO)n1cc(CCC)nn1`: the EC50 stood at 13.9 µM in the assay with HCT-116, 13.2 µM in the assay with NCI-H358 and 14.9 µM in the assay on K562 [1].

As for `CCCCCCCCCCCCC/C=C/[C@@H](O)[C@H](CO)NC(C)=O`, the EC50 stood at 24.5 µM in the assay with HCT-116, 19.6 µM in the assay with NCI-H358 and 35.1 µM with K562 [1].

In the case of `CCCCCCCCCCCCCC[C@@H](O)[C@@H](O)[C@H](CO)n1cc(CCCCCC)nn1`, the EC50 came to 12 µM in the assay with HCT-116, 13.7 µM with NCI-H358 and 12.6 µM with K562 [1].

In the case of `CCCCCCCCCCCCC/C=C/[C@@H](O)[C@H](CO)n1cc(CCCC)nn1`, the EC50 in the assay on HCT-116 was 12.9 µM; in the assay with NCI-H358, 13.6 µM; in the assay with K562 [1], 12.3 µM. In addition, the outcome in the assay on K562 [2] was Active.

As to `CCCCCCCCCCCCC/C=C/[C@@H](O)[C@H](CO)n1cc(CCCCCC)nn1`, the EC50 with HCT-116 was 12.5 µM; with NCI-H358, 12.8 µM; in the assay on K562 [1], 8.2 µM.

For the compound `CCCCCCCCCCCCC/C=C/[C@@H](O)[C@H](CO)n1cc(CCC)nn1`, the figures for the EC50 in the assay with HCT-116, in the assay on NCI-H358 and with K562 [1] were 16 µM, 15.7 µM and 13 µM, respectively.

For the compound `CCCCCCCCCCCCC/C=C/[C@@H](O)[C@H](CO)n1cc(CCCCCCCCCCCCC)nn1`, the EC50 in the assay on HCT-116, with NCI-H358 and with K562 [1] was more than 50 µM throughout.

Consider `CCCCCCCCCCCCCCCCCCCCCCCCc1cn([C@@H](CO)[C@H](O)[C@H](O)CCCCCCCCCCCCCC)nn1`, for which the EC50 with HCT-116, in the assay with NCI-H358 and in the assay on K562 [1] was more than 50 µM throughout.

On to `CCCCCCCCCCCCC/C=C/[C@@H](O)[C@H](CO)n1cc(CCCCCCCCCCCCCCCCCCCCCCCC)nn1`, for which the EC50 in the assay on HCT-116, with NCI-H358 and with K562 [1] was more than 50 µM each time.

As for `CCCCCCCCCCCCCC[C@@H](O)[C@@H](O)[C@H](CO)n1cc(CCCC)nn1`, the EC50 with HCT-116 stood at 12.9 µM; with NCI-H358, 12.9 µM; in the assay with K562 [1], 14.5 µM. Also, in the assay with K562 [2], the outcome was Active.

Regarding `CCCCCCCCCCCCCC[C@@H](O)[C@@H](O)[C@H](CO)n1cc(CCCCCCCCCCCCC)nn1`, the EC50 with HCT-116, with NCI-H358 and in the assay with K562 [1] was more than 50 µM in each case.
